From ChEMBL document CHEMBL1157678, “alpha-Glucosidase inhibitory antihyperglycemic activity of substituted chromenone derivatives” (Bioorg Med Chem, 2010)
Calls of active or inactive are those of the source. The calls are words filed in the database; no cut-off is given here.

Experiments:
[1] = system: Radical scavenging activity; assay: Antioxidant activity assessed as DPPH radical scavenging activity at 25 ug/mL after 30 mins by spectrophotometry; format: functional
Method in brief: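 Test sample in DMSO (1 mg/mL stock) was mixed with 0.1 M Tris–HCl pH 7.4 and 0.5 mM DPPH in absolute ethanol. The mixture was shaken and kept in the dark 30 min, then absorbance read at 517 nm. Scavenging (%) = (1 − B/A) × 100 against a control without sample.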

[2] = organism: Rattus norvegicus; assay: Inhibition of rat intestinal alpha-glucosidase at 100 ug/mL after 5 mins by spectrophotometry
Method in brief: (§1)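 Enzyme source was the supernatant of sonicated rat intestinal homogenate after centrifugation. Sample (5 mg/mL DMSO stock) in 100 mM phosphate buffer pH 6.8 was preincubated with enzyme for 5 min, then 5 mM p-nitrophenyl-α-D-glucopyranoside added. p-Nitrophenol was read at 405 nm 5 min later, with substrate-free blanks and a DMSO control. Inhibition (%) = (1 − B/A) × 100; IC50 by logarithmic regression.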

[3] = Inhibition of rat intestinal alpha-glucosidase after 5 mins by spectrophotometry; method in brief: as §1
[4] = system: Rattus norvegicus; assay: Antihyperglycemic activity in overnight fasted starch-induced hyperglycemic Wistar rat assessed as decrease in plasma glucose level at 100 mg/kg, po administered 15 mins before starch challenge measured after 30 to 120 mins by glucose oxidase method; format: functional, organism-based; parameters: dose 100 mg/kg
Method in brief: (§2)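 Wistar rats of either sex (195–215 g), housed at 22 °C with a 12 h light/dark cycle, fasted overnight. Test agent suspended in normal saline and given orally by gastric intubation; controls received saline. Soluble starch (2 g/kg in saline) fed 15 min later. Retro-orbital blood was collected into EDTA for plasma glucose at 0–120 min. Plasma glucose AUC by trapezoid formula.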

[5] = organism: Rattus norvegicus; assay: Mixed noncompetitive inhibition of rat intestinal alpha-glucosidase at 10.6 uM by Lineweaver-Burke plot analysis
Method in brief: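 Conditions follow the rat intestinal α-glucosidase/p-NPG assay, but Vmax kinetics were recorded over 10 min at 30 s intervals after a 10 s lag following substrate addition. Substrate was used at various dilutions, with or without preincubation of inhibitor. Data were analysed on a Lineweaver–Burk plot.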

[6] = system: Rattus norvegicus; assay: Antihyperglycemic activity in overnight fasted starch-induced hyperglycemic Wistar rat assessed as decrease in plasma glucose level at 10 mg/kg, po administered 15 mins before starch challenge measured after 30 to 120 mins by glucose oxidase method; format: functional, organism-based; parameters: dose 10 mg/kg; method in brief: as §2

| SMILES | Activity [1] | inhibition [2] | IC50 [3] | Activity [4] | inhibition [5] | Activity [6] |
| --- | --- | --- | --- | --- | --- | --- |
| CC(=O)c1cc2cc(Br)ccc2oc1=O | 1.52% | 31.9% | – | – | – | – |
| CC(=O)c1cc2ccccc2oc1=O | 0.83% | 53.2% | – | – | – | – |
| CCOC(=O)c1cc2cc(-c3ccc(C)cc3)ccc2oc1=O | inactive | 65.9% | 112 µM | – | – | – |
| CCOC(=O)c1cc2cc(-c3ccccc3)ccc2oc1=O | 4.8% | 77.1% | 186 µM | – | – | – |
| CCOC(=O)c1cc2ccccc2oc1=O | 1.82% | 47% | – | – | – | – |
| COc1ccc(-c2ccc3oc(=O)c(C(C)=O)cc3c2)cn1 | inactive | 86% | 28.2 µM | Active | Active | – |
| CCOC(=O)c1cc2cc(-c3ccc(OC)nc3)ccc2oc1=O | inactive | 76.9% | 105 µM | – | – | – |
| Cc1c(Cl)c(=O)oc2cc(O)ccc12 | 20.8% | 77.8% | 128 µM | – | – | – |
| O=C(c1ccccc1)c1cc2cc(Br)ccc2oc1=O | 2.22% | 18.1% | – | – | – | – |
| CC(=O)c1cc2cc(-c3ccc(N4CCOCC4)cc3)ccc2oc1=O | 20.5% | 85.1% | 49 µM | – | – | – |
| CCOC(=O)c1cc2cc(-c3ccc(F)cc3)ccc2oc1=O | inactive | 66.7% | 37.6 µM | – | – | – |
| CCOC(=O)c1cc2cc(-c3cncnc3)ccc2oc1=O | inactive | 80.4% | 40.5 µM | – | – | – |
| CC(=O)c1cc2cc(-c3cccnc3)ccc2oc1=O | 3.72% | 96.4% | 58.1 µM | – | – | – |
| O=C(c1ccccc1)c1cc2ccc(O)cc2oc1=O | inactive | 53.7% | – | – | – | – |
| CC(=O)c1cc2cc(-c3ccccc3)ccc2oc1=O | 19.6% | inactive | – | – | – | – |
| CC(=O)c1cc2cc(-c3ccc(C)cc3)ccc2oc1=O | inactive | 86.5% | 52.6 µM | – | – | – |
| CC(=O)c1cc2cc(-c3ccc(F)cc3)ccc2oc1=O | 15.6% | 74.3% | 53.1 µM | – | – | – |
| O=c1cc(CCl)c2ccc(O)cc2o1 | 1.32% | 78.3% | 243 µM | – | – | – |
| O=C(c1ccccc1)c1cc2ccccc2oc1=O | 30.8% | 44.4% | – | – | – | – |
| C[C@H]1O[C@H](O[C@H]2[C@H](O)[C@@H](O)[C@@H](O[C@H]3[C@H](O)[C@@H](O)C(O)O[C@@H]3CO)O[C@@H]2CO)[C@H](O)[C@@H](O)[C@@H]1N[C@H]1C=C(CO)[C@@H](O)[C@H](O)[C@H]1O (some centres undefined) | – | – | – | – | – | Active |
| CC(=O)c1cc2cc(-c3cncnc3)ccc2oc1=O | inactive | 83.5% | 37.2 µM | – | – | – |
| Cc1c(C#N)c(=O)oc2ccc(-c3ccccc3)cc12 | 10.4% | 95.5% | 52.9 µM | – | – | – |
| CC(=O)c1cc2cc(-c3ccc(Cl)cc3)ccc2oc1=O | 12.5% | 76.9% | 96.4 µM | – | – | – |
| CCOC(=O)c1cc2ccc(O)cc2oc1=O | inactive | 77.6% | 91 µM | – | – | – |
| O=C(c1ccccc1)c1cc2cc(-c3ccccc3)ccc2oc1=O | 2.45% | 70% | 52.2 µM | – | – | – |
| COc1ccc(-c2ccc3oc(=O)c(C#N)c(C)c3c2)cn1 | 35% | 93.1% | 44.5 µM | – | – | – |
| Cc1c(O)ccc2c(CCl)cc(=O)oc12 | 28.5% | 72.7% | 68.7 µM | – | – | – |
